Read-outs that look alike come from different tables or passages of the source.
Assays:
human OTR = target: T1, human OTR (Homo sapiens, UniProt P30559); type: binding; settings: human receptors
T1 sequence (P30559 1-389): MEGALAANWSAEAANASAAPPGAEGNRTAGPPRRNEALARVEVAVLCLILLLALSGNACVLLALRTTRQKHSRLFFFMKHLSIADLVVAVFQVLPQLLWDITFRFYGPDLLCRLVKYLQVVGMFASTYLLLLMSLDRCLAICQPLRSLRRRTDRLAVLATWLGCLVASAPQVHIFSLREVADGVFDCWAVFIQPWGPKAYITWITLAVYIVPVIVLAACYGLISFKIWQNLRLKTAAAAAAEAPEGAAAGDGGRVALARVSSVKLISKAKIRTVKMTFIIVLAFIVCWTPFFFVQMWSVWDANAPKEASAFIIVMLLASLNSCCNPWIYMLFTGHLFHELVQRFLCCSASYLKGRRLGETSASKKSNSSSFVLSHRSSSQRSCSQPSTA

[1] = target: human vasopressin receptor V2 (Homo sapiens, UniProt P30518); type: binding; settings: competition with [3H]-AVP, NIMH PDSP
Chain of human vasopressin receptor V2 (P30518 whole entry): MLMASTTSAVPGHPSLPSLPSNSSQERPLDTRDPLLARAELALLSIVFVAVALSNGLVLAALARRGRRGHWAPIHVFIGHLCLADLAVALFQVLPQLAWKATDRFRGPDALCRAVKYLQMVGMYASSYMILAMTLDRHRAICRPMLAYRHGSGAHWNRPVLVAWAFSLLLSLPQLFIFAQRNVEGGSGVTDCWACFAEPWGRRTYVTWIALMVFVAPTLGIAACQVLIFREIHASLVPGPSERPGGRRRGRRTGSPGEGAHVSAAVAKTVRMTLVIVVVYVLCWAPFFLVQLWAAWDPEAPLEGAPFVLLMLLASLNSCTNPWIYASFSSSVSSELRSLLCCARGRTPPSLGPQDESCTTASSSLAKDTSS

[2] = target: T2, human vasopressin receptor V1b (Homo sapiens, UniProt P47901); type: binding; settings: competition with [3H]-AVP, NIMH PDSP
T2 sequence (P47901 1-424): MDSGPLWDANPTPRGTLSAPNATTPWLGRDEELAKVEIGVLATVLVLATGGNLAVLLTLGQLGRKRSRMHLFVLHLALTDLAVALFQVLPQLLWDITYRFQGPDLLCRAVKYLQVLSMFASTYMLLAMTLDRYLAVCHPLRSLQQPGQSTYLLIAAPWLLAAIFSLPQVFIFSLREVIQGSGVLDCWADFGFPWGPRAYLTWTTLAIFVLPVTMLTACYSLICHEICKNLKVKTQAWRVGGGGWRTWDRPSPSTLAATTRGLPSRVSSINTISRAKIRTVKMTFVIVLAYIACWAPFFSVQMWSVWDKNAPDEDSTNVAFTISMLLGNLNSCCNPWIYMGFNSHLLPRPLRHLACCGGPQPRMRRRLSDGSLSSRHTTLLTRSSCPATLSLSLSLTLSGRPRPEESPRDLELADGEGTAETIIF

human V1aR = human V1aR (Homo sapiens, UniProt P37288); type: binding; settings: competition with [3H]-AVP, NIMH PDSP
Chain of human V1aR (P37288 whole entry): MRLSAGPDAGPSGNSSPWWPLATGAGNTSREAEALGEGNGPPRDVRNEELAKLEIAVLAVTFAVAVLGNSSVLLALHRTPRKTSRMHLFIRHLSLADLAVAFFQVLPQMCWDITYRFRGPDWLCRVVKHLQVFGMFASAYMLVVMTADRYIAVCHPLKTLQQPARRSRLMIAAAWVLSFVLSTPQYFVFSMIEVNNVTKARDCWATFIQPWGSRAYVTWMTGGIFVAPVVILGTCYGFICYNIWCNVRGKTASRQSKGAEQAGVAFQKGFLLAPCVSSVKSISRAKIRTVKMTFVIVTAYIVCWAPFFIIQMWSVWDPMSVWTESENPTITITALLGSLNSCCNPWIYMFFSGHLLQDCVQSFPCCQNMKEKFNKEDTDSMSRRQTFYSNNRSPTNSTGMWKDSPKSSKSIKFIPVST

OTR and V1aR = assay: Receptor autoradiography with the radioligand on prairie vole brain slices; type: binding; settings: 70 pM radioligand
Procedure, shortened: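 Prairie vole brains were cut at 20 μm from prefrontal cortex through nucleus accumbens and ventral pallidum, stored at −80 °C, and thawed. Sections were dipped in 0.1% paraformaldehyde/PBS pH 7.4 and rinsed in 50 mM Tris pH 7.4. They were incubated 1 h with 70 pM radioiodinated test compound without competitor, then washed in 50 mM Tris + 2% MgCl2 pH 7.4, air-dried, and exposed to film 72 h. Six animals per study.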

[3] = type: in vivo; settings: female Sprague–Dawley rats, iv; for Biodistribution of radioactivity in brain region, Amygdala / Biodistribution of radioactivity in brain region, Basal Hypothalamus / Biodistribution of radioactivity in brain region, Cerebellum / Biodistribution of radioactivity in brain region, Dorsal Striatum / Biodistribution of radioactivity in brain region, Remaining Brain / Biodistribution of radioactivity, Blood / Biodistribution of radioactivity, Heart / Biodistribution of radioactivity, Kidney / Biodistribution of radioactivity, Liver / Biodistribution of radioactivity, Lung / Biodistribution of radioactivity, Muscle / Biodistribution of radioactivity, Uterus / Biodistribution of radioactivity, Brain: mean ± SD; for Biodistribution of radioactivity, Brain: total brain
rodent OTR = settings: prairie vole brain sections
[4] = cited from earlier work

## CS(=O)(=O)N1CCC(Oc2ccc(CC(=O)N3CCC(N4C(=O)CCc5ccccc54)CC3)c(OC/C=C/I)c2)CC1 [Compound 1, (E)-1-(1-(2-(2-(3-Iodoallyloxy)-4-(1-(methylsulfonyl)piperidin-4-yloxy)phenyl)acetyl)piperidin-4-yl)-3,4-dihydroquinolin-2(1H)-one]
Human OTR
  potency for the human OTR over V1aR: 79 fold

## CS(=O)(=O)N1CCC(Oc2ccc(CC(=O)N3CCC(N4C(=O)CCc5ccccc54)CC3)c(O)c2)CC1 [Compound 13, 1-(1-(2-(2-Hydroxy-4-(1-(methylsulfonyl)piperidin-4-yloxy)phenyl)acetyl)piperidin-4-yl)-3,4-dihydroquinolin-2(1H)-one]
[1]
  Ki Human V2: no detectable affinity
[2]
  Ki Human V1b: no detectable affinity
Human V1aR
  Ki Human V1aR: no detectable affinity

## CS(=O)(=O)N1CCC(Oc2ccc(CC(=O)N3CCC(N4C(=O)CCc5ccccc54)CC3)c(OC/C=C\[125I])c2)CC1 [[^125I]2, (Z)-1-(1-(2-(2-(3-[125I] Iodoallyloxy)-4-(1-(methylsulfonyl)piperidin-4-yloxy)phenyl)acetyl)piperidin-4-yl)-3,4-dihydroquinolin-2(1H)-one]
OTR and V1aR
  autoradiographic binding to brain regions: bind to receptors in the NAcc and VP
[3]
  in vivo stability of the radiolabel (thyroid / bone uptake over time): broken down readily in vivo at the iodine position
[3]; 15 min
  Biodistribution of radioactivity in brain region, Amygdala: 0.06 ± 0.01 %ID/g
  Biodistribution of radioactivity in brain region, Basal Hypothalamus: 0.04 ± 0.01 %ID/g
  Biodistribution of radioactivity in brain region, Cerebellum: 0.03 ± 0.01 %ID/g
  Biodistribution of radioactivity in brain region, Dorsal Striatum: 0.03 ± 0.01 %ID/g
  Biodistribution of radioactivity in brain region, Remaining Brain: 0.03 ± 0.01 %ID/g
  Biodistribution of radioactivity, Blood: 0.22 ± 0.14 %ID/g
  Biodistribution of radioactivity, Heart: 0.51 ± 0.41 %ID/g
  Biodistribution of radioactivity, Kidney: 0.38 ± 0.20 %ID/g
  Biodistribution of radioactivity, Liver: 2.12 ± 1.73 %ID/g
  Biodistribution of radioactivity, Lung: 1.79 ± 1.78 %ID/g
  Biodistribution of radioactivity, Muscle: 0.10 ± 0.09 %ID/g
  Biodistribution of radioactivity, Uterus: 0.22 ± 0.16 %ID/g
  Biodistribution of radioactivity, Brain: 0.02 ± 0.01 %ID/g
[3]; 30 min
  Biodistribution of radioactivity in brain region, Amygdala: 0.08 ± 0.06 %ID/g
  Biodistribution of radioactivity in brain region, Basal Hypothalamus: 0.03 ± 0.01 %ID/g
  Biodistribution of radioactivity in brain region, Cerebellum: 0.03 ± 0.01 %ID/g
  Biodistribution of radioactivity in brain region, Dorsal Striatum: 0.03 ± 0.01 %ID/g
  Biodistribution of radioactivity in brain region, Remaining Brain: 0.02 ± 0.01 %ID/g
  Biodistribution of radioactivity, Blood: 0.23 ± 0.23 %ID/g
  Biodistribution of radioactivity, Heart: 0.39 ± 0.38 %ID/g
  Biodistribution of radioactivity, Kidney: 0.31 ± 0.27 %ID/g
  Biodistribution of radioactivity, Liver: 1.91 ± 1.88 %ID/g
  Biodistribution of radioactivity, Lung: 1.02 ± 1.13 %ID/g
  Biodistribution of radioactivity, Muscle: 0.09 ± 0.08 %ID/g
  Biodistribution of radioactivity, Uterus: 0.16 ± 0.16 %ID/g
  Biodistribution of radioactivity, Brain: 0.02 ± 0.01 %ID/g
[3]; 60 min
  Biodistribution of radioactivity in brain region, Amygdala: 0.06 ± 0.01 %ID/g
  Biodistribution of radioactivity in brain region, Basal Hypothalamus: 0.03 ± 0.01 %ID/g
  Biodistribution of radioactivity in brain region, Cerebellum: 0.03 ± 0.01 %ID/g
  Biodistribution of radioactivity in brain region, Dorsal Striatum: 0.02 ± 0.01 %ID/g
  Biodistribution of radioactivity in brain region, Remaining Brain: 0.02 ± 0.01 %ID/g
  Biodistribution of radioactivity, Heart: 0.39 ± 0.12 %ID/g
  Biodistribution of radioactivity, Kidney: 0.46 ± 0.04 %ID/g
  Biodistribution of radioactivity, Liver: 3.01 ± 0.50 %ID/g
  Biodistribution of radioactivity, Lung: 0.66 ± 0.32 %ID/g
  Biodistribution of radioactivity, Muscle: 0.15 ± 0.03 %ID/g
  Biodistribution of radioactivity, Uterus: 0.31 ± 0.08 %ID/g
  Biodistribution of radioactivity, Brain: 0.02 ± 0.01 %ID/g
[3]; 120 min
  Biodistribution of radioactivity in brain region, Basal Hypothalamus: 0.04 ± 0.01 %ID/g
  Biodistribution of radioactivity in brain region, Cerebellum: 0.03 ± 0.01 %ID/g
  Biodistribution of radioactivity in brain region, Dorsal Striatum: 0.02 ± 0.01 %ID/g
  Biodistribution of radioactivity in brain region, Remaining Brain: 0.02 ± 0.01 %ID/g
  Biodistribution of radioactivity, Blood: 0.31 ± 0.17 %ID/g
  Biodistribution of radioactivity, Kidney: 0.29 ± 0.15 %ID/g
  Biodistribution of radioactivity, Liver: 1.91 ± 1.02 %ID/g
  Biodistribution of radioactivity, Lung: 0.41 ± 0.27 %ID/g
  Biodistribution of radioactivity, Muscle: 0.10 ± 0.05 %ID/g
  Biodistribution of radioactivity, Uterus: 0.22 ± 0.13 %ID/g
  Biodistribution of radioactivity, Brain: 0.02 ± 0.01 %ID/g

## COc1cc(OC2CCN(S(C)(=O)=O)CC2)ccc1CC(=O)N1CCC(N2C(=O)CCc3ccccc32)CC1 [Compound 4, 1-(1-(2-(2-Methoxy-4-((1-(methylsulfonyl)piperidin-4-yl)oxy)phenyl)acetyl)piperidin-4-yl)-3,4-dihydroquinolin-2(1H)-one]
Rodent OTR
  selectivity for the rodent OTR over V1aR: four times more selective

## COc1cc(OC2CCN(C(C)=O)CC2)ccc1C(=O)N1CCC(N2C(=O)OCc3ccccc32)CC1 [Compound L-371257]
[4]
  brain penetration: very poor brain penetrant

## CS(=O)(=O)N1CCC(Oc2ccc(CC(=O)N3CCC(N4C(=O)CCc5ccccc54)CC3)c(OC/C=C/[125I])c2)CC1 [[^125I]1, (E)-1-(1-(2-(2-(3-[125I]Iodoallyloxy)-4-(1-(methylsulfonyl)piperidin-4-yloxy)phenyl)acetyl)piperidin-4-yl)-3,4-dihy droquinolin-2(1H)-one]
OTR and V1aR
  autoradiographic binding to brain regions: bind to receptors in the NAcc and VP
[3]
  in vivo stability of the radiolabel (thyroid / bone uptake over time): broken down readily in vivo at the iodine position
[3]; 15 min
  Biodistribution of radioactivity in brain region, Amygdala: 0.09 ± 0.02 %ID/g
  Biodistribution of radioactivity in brain region, Basal Hypothalamus: 0.08 ± 0.01 %ID/g
  Biodistribution of radioactivity in brain region, Cerebellum: 0.08 ± 0.01 %ID/g
  Biodistribution of radioactivity in brain region, Remaining Brain: 0.07 ± 0.01 %ID/g
  Biodistribution of radioactivity, Blood: 0.58 ± 0.51 %ID/g
  Biodistribution of radioactivity, Heart: 0.82 ± 0.70 %ID/g
  Biodistribution of radioactivity, Kidney: 0.96 ± 0.84 %ID/g
  Biodistribution of radioactivity, Liver: 5.67 ± 5.08 %ID/g
  Biodistribution of radioactivity, Lung: 1.86 ± 1.60 %ID/g
  Biodistribution of radioactivity, Muscle: 0.28 ± 0.24 %ID/g
  Biodistribution of radioactivity, Uterus: 0.43 ± 0.38 %ID/g
[3]; 30 min
  Biodistribution of radioactivity in brain region, Amygdala: 0.07 ± 0.03 %ID/g
  Biodistribution of radioactivity in brain region, Basal Hypothalamus: 0.06 ± 0.01 %ID/g
  Biodistribution of radioactivity, Blood: 0.58 ± 0.07 %ID/g
  Biodistribution of radioactivity, Heart: 0.61 ± 0.18 %ID/g
  Biodistribution of radioactivity, Kidney: 0.75 ± 0.07 %ID/g
  Biodistribution of radioactivity, Liver: 3.90 ± 0.15 %ID/g
  Biodistribution of radioactivity, Lung: 1.41 ± 0.72 %ID/g
  Biodistribution of radioactivity, Muscle: 0.26 ± 0.02 %ID/g
  Biodistribution of radioactivity, Uterus: 0.41 ± 0.07 %ID/g
[3]; 60 min
  Biodistribution of radioactivity in brain region, Amygdala: 0.09 ± 0.02 %ID/g
  Biodistribution of radioactivity in brain region, Basal Hypothalamus: 0.06 ± 0.01 %ID/g
  Biodistribution of radioactivity in brain region, Dorsal Striatum: 0.04 ± 0.01 %ID/g
  Biodistribution of radioactivity, Blood: 0.55 ± 0.27 %ID/g
  Biodistribution of radioactivity, Heart: 0.54 ± 0.28 %ID/g
  Biodistribution of radioactivity, Kidney: 0.69 ± 0.30 %ID/g
  Biodistribution of radioactivity, Liver: 3.09 ± 1.34 %ID/g
  Biodistribution of radioactivity, Lung: 1.45 ± 1.04 %ID/g
  Biodistribution of radioactivity, Muscle: 0.23 ± 0.11 %ID/g
  Biodistribution of radioactivity, Uterus: 0.45 ± 0.23 %ID/g
  Biodistribution of radioactivity, Brain: 0.04 ± 0.02 %ID/g
[3]; 120 min
  Biodistribution of radioactivity in brain region, Amygdala: 0.06 ± 0.01 %ID/g
  Biodistribution of radioactivity in brain region, Cerebellum: 0.03 ± 0.01 %ID/g
  Biodistribution of radioactivity in brain region, Dorsal Striatum: 0.03 ± 0.01 %ID/g
  Biodistribution of radioactivity in brain region, Remaining Brain: 0.03 ± 0.01 %ID/g
  Biodistribution of radioactivity, Blood: 0.38 ± 0.14 %ID/g
  Biodistribution of radioactivity, Heart: 0.38 ± 0.06 %ID/g
  Biodistribution of radioactivity, Kidney: 0.42 ± 0.10 %ID/g
  Biodistribution of radioactivity, Liver: 1.81 ± 0.30 %ID/g
  Biodistribution of radioactivity, Muscle: 0.14 ± 0.03 %ID/g
  Biodistribution of radioactivity, Uterus: 0.30 ± 0.10 %ID/g
  Biodistribution of radioactivity, Brain: 0.02 ± 0.01 %ID/g

Reference: publication PMC3701955 (Bioorganic & medicinal chemistry, 2012)
